Results as given in ChEMBL document CHEMBL3046177, “Plant growth inhibitory activity of p-hydroxyacetophenones and tremetones from Chilean endemic Baccharis species and some analogous: a comparative study” (J Agric Food Chem, 2002).
Calls of active or inactive are those of the source. The rule behind the calls is not given here.

Columns and labels:
[1] = system: Trifolium pratense; test: Phytotoxicity against Trifolium pratense (red clover) assessed as inhibition of seed respiration during germination after 72 hr; type: functional, organism-based; conditions: read-out: I50
Method in brief: (§1)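 Oxygen uptake of germinating seeds measured polarographically with a Clark-type electrode at 25 °C in a nonilluminated cell over 5 and 10 min, at several compound concentrations. Expressed as percent of control (100%). Three experiments; RI50 from Probit analysis.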

[2] = system: Trifolium pratense; test: Phytotoxicity against Trifolium pratense (red clover) assessed as inhibition of shoot development during seeding stage after 120 hr; type: functional, organism-based; conditions: for IC50: read-out: I50
Method in brief: (§2)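 Petri-dish seedling assay on filter paper wetted with test solution (MeOH < 1%), 28 °C in the dark. Coleoptile/hypocotyl and root lengths of all germinated seeds measured after 120 h, then plants dried to constant weight at 40 °C. Three replicates; 50% inhibitory concentrations by Probit analysis of percent inhibition versus concentration.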

[3] = system: Lolium multiflorum; test: Phytotoxicity against Lolium multiflorum (Italian ryegrass) assessed as inhibition of root development during seeding stage after 120 hr; type: functional, organism-based; conditions: for IC50: read-out: I50; method in brief: as §2
[4] = system: Phaseolus vulgaris; test: Inhibition of mitochondrial respiration in Phaseolus vulgaris root mitochondria assessed as reduction of oxygen uptake; type: functional; conditions: read-out: I50
Method in brief: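 Mitochondria from roots of 72 h dark-grown (28 °C) bean seedlings, Percoll-gradient purified, 0.3-0.5 mg protein (Bradford) per run; integrity checked with HCN. Compounds in 0.5% methanol added after a constant state 3 rate with […] was reached. O2 uptake by Clark electrode; control is mitochondria with 0.5% MeOH. Three experiments; I50 by Probit.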

[5] = system: Physalis ixocarpa; test: Phytotoxicity against Physalis ixocarpa assessed as inhibition of seed respiration during germination after 72 hr; type: functional, organism-based; conditions: read-out: I50; method in brief: as §1
[6] = system: Lactuca sativa; test: Phytotoxicity against Lactuca sativa (lettuce) assessed as inhibition of seed respiration during germination after 72 hr; type: functional, organism-based; conditions: read-out: I50; method in brief: as §1
[7] = Antioxidant activity assessed as inhibition of bleaching of water soluble crocin measured every 5 min by spectrophotometric analysis; type: functional
Method in brief: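 Aqueous mixture of 10 µM crocin, 1 mM t-BuOOH and 0.5 M t-BuOH with serial dilutions of test compound, placed under UV254 light; crocin bleaching (absorbance decrease) and fluorescence emission at 440 and 470 nm followed every 5 min. Three experiments, mean ± SEM.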

[8] = system: Physalis ixocarpa; test: Phytotoxicity against Physalis ixocarpa assessed as inhibition of root development during seeding stage after 120 hr; type: functional, organism-based; conditions: for IC50: read-out: I50; method in brief: as §2
[9] = system: Spinacia oleracea; test: Inhibition of ATP synthesis in Spinacia oleracea (spinach) chloroplasts; type: functional
Method in brief: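 Spinach thylakoids in 100 mM sorbitol, 5 mM MgCl2, 10 mM KCl, 1 mM Na+-tricine, pH 8, with 50 µM methyl viologen as Hill-reaction electron acceptor. Illuminated at 20 °C through 1% CuSO4 filter. ATP synthesis measured titrimetrically.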

[10] = system: Physalis ixocarpa; test: Phytotoxicity against Physalis ixocarpa assessed as inhibition of seed germination after 48 hr; type: functional
Method in brief: (§3)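 Seeds of uniform size on Whatman No.1 filter paper in 85 mm Petri dishes, wetted with 8 or 10 mL deionized water or test solution (MeOH < 1%); controls got matching water/methanol. Sealed, incubated at 28 °C in the dark, scored at 48 h intervals; germination = 1 mm radicle extrusion. Three replicates.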

[11] = system: Spinacia oleracea; test: Inhibition of H+ uptake in Spinacia oleracea (spinach) chloroplasts; type: functional; conditions: for IC50: read-out: I50
Method in brief: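 Spinach thylakoids (from isolated chloroplasts, in sorbitol/tricine/MgCl2/NaCl buffer, pH 7.8) in 100 mM sorbitol, 5 mM MgCl2, 10 mM KCl, 1 mM Na+-tricine, pH 8, with 50 µM methyl viologen. Illuminated at 20 °C through 1% CuSO4 filter. H+ uptake recorded as pH rise from 8.0 to 8.1 with combination microelectrode on expanded scale.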

[12] = system: Trifolium pratense; test: Phytotoxicity against Trifolium pratense (red clover) assessed as inhibition of seed germination after 48 hr; type: functional; method in brief: as §3
[13] = system: Lolium multiflorum; test: Phytotoxicity against Lolium multiflorum (Italian ryegrass) assessed as inhibition of shoot development during seeding stage after 120 hr; type: functional, organism-based; conditions: for IC50: read-out: I50; method in brief: as §2
[14] = system: Lactuca sativa; test: Phytotoxicity against Lactuca sativa (lettuce) assessed as inhibition of shoot development during seeding stage after 120 hr; type: functional, organism-based; conditions: for IC50: read-out: I50; method in brief: as §2
[15] = system: Lolium multiflorum; test: Phytotoxicity against Lolium multiflorum (Italian ryegrass) assessed as inhibition of seed germination after 48 hr; type: functional; method in brief: as §3
[16] = system: Radical scavenging activity; test: Antioxidant activity assessed as DPPH free radical scavenging activity after 30 min by TLC autographic assay; type: functional; conditions: in the assay text read “spectrophotometric assay” for “TLC autographic assay”; read-out: I50
[17] = system: Trifolium pratense; test: Phytotoxicity against Trifolium pratense (red clover) assessed as inhibition of root development during seeding stage after 120 hr; type: functional, organism-based; conditions: for IC50: read-out: I50; method in brief: as §2
[18] = system: Lactuca sativa; test: Phytotoxicity against Lactuca sativa (lettuce) assessed as inhibition of root development during seeding stage after 120 hr; type: functional, organism-based; conditions: for IC50: read-out: I50; method in brief: as §2
[19] = system: Lactuca sativa; test: Phytotoxicity against Lactuca sativa (lettuce) assessed as inhibition of seed germination after 48 hr; type: functional; method in brief: as §3
[20] = system: Lolium multiflorum; test: Phytotoxicity against Lolium multiflorum (Italian ryegrass) assessed as inhibition of seed respiration during germination after 72 hr; type: functional, organism-based; conditions: read-out: I50; method in brief: as §1
[21] = system: Physalis ixocarpa; test: Phytotoxicity against Physalis ixocarpa assessed as inhibition of shoot development during seeding stage after 120 hr; type: functional, organism-based; conditions: for IC50: read-out: I50; method in brief: as §2
[22] = system: Lolium multiflorum; test: Phytotoxicity against Lolium multiflorum (Italian ryegrass) assessed as inhibition of seed respiration during germination after 24 hr; type: functional, organism-based; method in brief: as §1
[23] = system: Trifolium pratense; test: Phytotoxicity against Trifolium pratense (red clover) assessed as inhibition of seed respiration during germination after 24 hr; type: functional, organism-based; method in brief: as §1
[24] = system: Physalis ixocarpa; test: Phytotoxicity against Physalis ixocarpa assessed as inhibition of seed respiration during germination after 24 hr; type: functional, organism-based; method in brief: as §1
[25] = system: Lactuca sativa; test: Phytotoxicity against Lactuca sativa (lettuce) assessed as inhibition of seed respiration during germination after 24 hr; type: functional, organism-based; method in brief: as §1
[26] = system: Lolium multiflorum (ryegrass); test: Phytotoxicity against Lolium multiflorum (ryegrass) assessed as inhibition of seed germination at 500 uM after 48 hr
[27] = system: Trifolium pratense; test: Increase of root development during seeding stage in Trifolium pratense (red clover) at 50 to 300 uM after 120 hr; type: functional, organism-based; method in brief: as §2
[28] = system: Trifolium pratense; test: Increase of shoot development during seeding stage in Trifolium pratense (red clover) at 200 uM after 120 hr; type: functional, organism-based; method in brief: as §2
[29] = system: Lolium multiflorum; test: Phytotoxicity against Lolium multiflorum (Italian ryegrass) assessed as inhibition of seed germination at 500 uM after 48 hr; type: functional; method in brief: as §3
[30] = system: Lactuca sativa; test: Increase of root development during seeding stage in Lactuca sativa (lettuce) at 50 to 300 uM after 120 hr; type: functional, organism-based; method in brief: as §2
[31] = system: Physalis ixocarpa; test: Increase of shoot development during seeding stage in Physalis ixocarpa up to 50 uM after 120 hr; type: functional, organism-based; method in brief: as §2
[32] = system: Lolium multiflorum; test: Phytotoxicity against Lolium multiflorum (Italian ryegrass) assessed as inhibition of seed respiration during germination at 300 to 500 uM after 24 hr; type: functional, organism-based; method in brief: as §1
[33] = system: Lolium multiflorum; test: Increase of seed respiration during germination in Lolium multiflorum (Italian ryegrass)at 30 uM; type: functional, organism-based; method in brief: as §1

Row | Compound | IC50 [11] [µM] | IC50 [1] [µM] | IC50 [2] [µM] | IC50 [3] [µM] | IC50 [4] [µM] | IC50 [5] [µM] | IC50 [6] [µM] | inhibition [7] | IC50 [8] [µM] | inhibition [9] | GI50 [10] | inhibition [11] | GI50 [12] | IC50 [13] [µM] | IC50 [14] [µM] | GI50 [15] | IC50 [17] [µM] | IC50 [18] [µM] | GI50 [19] | IC50 [20] [µM] | also measured
1 | CC(=O)c1ccc2c(c1O)C[C@H](C1(C)CO1)O2 (stereo partly specified) | 13.8 | 10.1 | 7.2 | 11.9 | 17.1 | 15.8 | 11 | Active | 9.9 | Dose-dependent effect | 8.7 µM | Dose-dependent effect | 7.1 µM | 11.2 | 10.5 | 10.4 µM | 7.1 | 10.9 | 11.5 µM | 18 | IC50 [16]: 30.6 µM; IC50 [21]: 7.7 µM
2 | CC(=O)c1ccc(Br)cc1 | – | – | – | – | – | – | – | – | – | – | inactive | – | inactive | – | – | inactive | – | – | inactive | – | I50 [2]: inactive; I50 [3]: inactive; I50 [22]: inactive; I50 [23]: inactive; I50 [24]: inactive; I50 [25]: inactive; I50 [8]: inactive; inhibition at 500 µM [26]: 30%; I50 [13]: inactive; I50 [14]: inactive; I50 [17]: inactive; I50 [18]: inactive; Activity [27]: Active; Activity [28]: Active; inhibition at 500 µM [29]: 30%; Activity [30]: Active; I50 [21]: inactive; Activity [31]: Active
3 | CC(=O)Oc1ccc(C(C)=O)cc1 [4-(ACETATE)ACETOPHENONE] | – | – | 234 | 75.5 | – | – | – | – | – | – | inactive | – | 233 µM | 77.3 | 39.1 | 75.3 µM | 221 | 38.9 | 41 µM | – | I50 [22]: inactive; I50 [23]: inactive; I50 [24]: inactive; I50 [25]: inactive; I50 [8]: inactive; inhibition at 500 µM [26]: 30%; Activity [32]: Active; Activity [27]: Active; Activity [28]: Active; inhibition at 500 µM [29]: 30%; Activity [30]: Active; I50 [21]: inactive; Activity [31]: Active; Activity [33]: Active

Now from value to compound, other results behind:

Row | IC50 [11] [µM] | Compound | IC50 [1] [µM] | IC50 [2] [µM] | IC50 [3] [µM] | IC50 [4] [µM] | IC50 [5] [µM] | IC50 [6] [µM] | inhibition [7] | IC50 [8] [µM] | inhibition [9] | GI50 [10] | inhibition [11] | GI50 [12] | IC50 [13] [µM] | IC50 [14] [µM] | GI50 [15] | IC50 [17] [µM] | IC50 [18] [µM] | GI50 [19] | IC50 [20] [µM] | also measured
4 | 20.4 | C=C(C)[C@H]1Cc2c(ccc(C(C)=O)c2O)O1 [4-HYDROXY TREMETONE] | 22 | 47.6 | 22.3 | 45 | 28.7 | 27 | Active | 12.7 | Dose-dependent effect | 16.6 µM | Dose-dependent effect | 17.8 µM | 26.2 | 19 | 25.5 µM | 46.3 | 16.7 | 21 µM | 39 | IC50 [16]: 53.2 µM; IC50 [21]: 15.2 µM
5 | 74.5 | CC(=O)c1ccc(O)cc1 [4-HYDROXYACETOPHENONE] | 53 | 34.4 | 19 | 121 | 52.9 | 43 | Active | 10.8 | Dose-dependent effect | 15 µM | Dose-dependent effect | 28.5 µM | 17.1 | 48.5 | 14.4 µM | 29.5 | 45.5 | 45.3 µM | 41 | IC50 [21]: 10.8 µM
